According to ChEMBL document CHEMBL5724801, “EUbOPEN Chemogenomics Library - Multiplex” (2024):
Values joined by “and” are separate entries in the source; they are usually repeats but may differ in a detail not shown here. Equal values may be shown once.

Test system: Fibroblast
Assay: Multiplex assay against human fibroblast
Type: toxicity, cell-based
How it was run: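 With compound added, live cells were imaged on a CQ1 microscope at 37°C and 5% CO2; staining with Hoechst33342, BioTracker Green Microtubule Cytoskeleton Dye, MitoTracker Red and Annexin V Alexa Fluor 680 had been done at seeding. The CellPathfinder machine-learning gating scheme split cells into Hoechst high-intensity objects or normal cells, normal cells into healthy, pyknosed or fragmented nuclei, and pyknosed cells into mitotic or apoptotic. The tubulin, mitochondrial-mass and membrane-permeability phenotypes are per cents of healthy-nucleus cells.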

[1] = 12 h, 1 µM, compound concentration 1 uM
[2] = 12 h, 10 µM, compound concentration 10 uM
[3] = 24 h, 1 µM, compound concentration 1 uM
[4] = 24 h, 10 µM, compound concentration 10 uM
[5] = 48 h, 1 µM, compound concentration 1 uM
[6] = 48 h, 10 µM, compound concentration 10 uM

## COc1cc(N2CCN(C)CC2)ccc1Nc1nccc(-c2cn(C)c3cnccc23)n1
[1]
  Population Apoptotic (%): 11.76% and 10%
  Population Fragmented Nuclei (%): 12.81% and 10.18%
  Population Healthy Nuclei (%): 70.44% and 80.97%
  Population Hoechst High Intensity Objects (%): 0%
  Population Membrane Permeable-Phenotype (%): 3.5% and 4.92%
  Population Mitochondria Different-Phenotype (%): 9.79% and 6.56%
  Population Mitotic Cells (%): 88.24% and 90%
  Population Normal (%): 100%
  Population Pyknosed Nuclei (%): 16.75% and 8.85%
  Population Tubulin-Different-Phenotype (%): 16.78% and 35.52%
  Total Cell Count: 203 and 226
[2]
  Population Apoptotic (%): 3.08% and 5.97%
  Population Healthy Nuclei (%): 41.67% and 59.65%
  Population Hoechst High Intensity Objects (%): 0%
  Population Membrane Permeable-Phenotype (%): 13.85% and 8.82%
  Population Mitochondria Different-Phenotype (%): 35.38% and 54.9%
  Population Mitotic Cells (%): 96.92% and 94.03%
  Population Normal (%): 100%
  Population Pyknosed Nuclei (%): 41.67% and 39.18%
  Population Tubulin-Different-Phenotype (%): 55.38% and 85.29%
  Total Cell Count: 156 and 171
[3]
  Population Apoptotic (%): 21.74% and 7.69%
  Population Fragmented Nuclei (%): 12.15% and 10.47%
  Population Healthy Nuclei (%): 77.1% and 84.5%
  Population Hoechst High Intensity Objects (%): 0%
  Population Membrane Permeable-Phenotype (%): 4.85% and 5.05%
  Population Mitochondria Different-Phenotype (%): 10.3% and 3.21%
  Population Mitotic Cells (%): 78.26% and 92.31%
  Population Normal (%): 100%
  Population Pyknosed Nuclei (%): 10.75% and 5.04%
  Population Tubulin-Different-Phenotype (%): 13.94% and 38.53%
  Total Cell Count: 214 and 258
[4]
  Population Apoptotic (%): 5.77% and 8.77%
  Population Healthy Nuclei (%): 47.62% and 66.67%
  Population Hoechst High Intensity Objects (%): 0%
  Population Membrane Permeable-Phenotype (%): 2.86% and 10.48%
  Population Mitochondria Different-Phenotype (%): 41.43% and 41.13%
  Population Mitotic Cells (%): 94.23% and 91.23%
  Population Normal (%): 100%
  Population Pyknosed Nuclei (%): 35.37% and 30.65%
  Population Tubulin-Different-Phenotype (%): 70% and 74.19%
  Total Cell Count: 147 and 186
[5]
  Population Fragmented Nuclei (%): 17.86% and 7.25%
  Population Healthy Nuclei (%): 77.23% and 87.02%
  Population Hoechst High Intensity Objects (%): 0%
  Population Membrane Permeable-Phenotype (%): 0% and 1.75%
  Population Mitochondria Different-Phenotype (%): 12.72% and 3.95%
  Population Mitotic Cells (%): 100% and 66.67%
  Population Normal (%): 100%
  Population Pyknosed Nuclei (%): 4.91% and 5.73%
  Population Tubulin-Different-Phenotype (%): 12.72% and 38.16%
  Total Cell Count: 224 and 262
[6]
  Population Fragmented Nuclei (%): 16.88% and 21.97%
  Population Healthy Nuclei (%): 73.75% and 64.57%
  Population Hoechst High Intensity Objects (%): 0%
  Population Membrane Permeable-Phenotype (%): 5.08% and 2.08%
  Population Mitochondria Different-Phenotype (%): 31.36% and 25%
  Population Mitotic Cells (%): 66.67% and 90%
  Population Normal (%): 100%
  Population Pyknosed Nuclei (%): 9.38% and 13.45%
  Population Tubulin-Different-Phenotype (%): 44.92% and 80.56%
  Total Cell Count: 160 and 223

## O=C(O)C(F)(F)F.O=C1NC(=O)/C(=C/c2c[nH]c(=O)c(-c3ccc(N4CCNCC4)nc3)c2)S1
[1]
  Population Apoptotic (%): 11.76% and 21.95%
  Population Fragmented Nuclei (%): 12.02% and 8.21%
  Population Healthy Nuclei (%): 60.11% and 70.77%
  Population Hoechst High Intensity Objects (%): 0%
  Population Membrane Permeable-Phenotype (%): 3.64% and 0%
  Population Mitochondria Different-Phenotype (%): 8.18% and 7.25%
  Population Mitotic Cells (%): 88.24% and 78.05%
  Population Normal (%): 100%
  Population Pyknosed Nuclei (%): 27.87% and 21.03%
  Population Tubulin-Different-Phenotype (%): 8.18% and 12.32%
  Total Cell Count: 183 and 195
[2]
  Population Apoptotic (%): 13.51% and 16.13%
  Population Healthy Nuclei (%): 62.9% and 80.28%
  Population Hoechst High Intensity Objects (%): 0%
  Population Membrane Permeable-Phenotype (%): 5.98% and 3.51%
  Population Mitochondria Different-Phenotype (%): 4.27% and 11.7%
  Population Mitotic Cells (%): 86.49% and 83.87%
  Population Normal (%): 100%
  Population Pyknosed Nuclei (%): 19.89% and 14.55%
  Total Cell Count: 186 and 213
[3]
  Population Apoptotic (%): 10.42% and 17.86%
  Population Fragmented Nuclei (%): 12.43% and 7.25%
  Population Healthy Nuclei (%): 61.62% and 78.24%
  Population Hoechst High Intensity Objects (%): 0%
  Population Membrane Permeable-Phenotype (%): 4.39% and 3.97%
  Population Mitochondria Different-Phenotype (%): 4.39% and 9.27%
  Population Mitotic Cells (%): 89.58% and 82.14%
  Population Normal (%): 100%
  Population Pyknosed Nuclei (%): 25.95% and 14.51%
  Population Tubulin-Different-Phenotype (%): 10.53% and 16.56%
  Total Cell Count: 185 and 193
[4]
  Population Apoptotic (%): 24.24% and 20.59%
  Population Fragmented Nuclei (%): 13.83% and 5.22%
  Population Healthy Nuclei (%): 68.62% and 80%
  Population Hoechst High Intensity Objects (%): 0%
  Population Membrane Permeable-Phenotype (%): 3.88% and 1.09%
  Population Mitochondria Different-Phenotype (%): 4.65% and 6.52%
  Population Mitotic Cells (%): 75.76% and 79.41%
  Population Normal (%): 100%
  Population Pyknosed Nuclei (%): 17.55% and 14.78%
  Population Tubulin-Different-Phenotype (%): 10.85% and 20.11%
  Total Cell Count: 188 and 230
[5]
  Population Apoptotic (%): 26.32% and 27.27%
  Population Fragmented Nuclei (%): 10.5% and 6.53%
  Population Healthy Nuclei (%): 81.51% and 87.94%
  Population Hoechst High Intensity Objects (%): 0%
  Population Membrane Permeable-Phenotype (%): 1.03% and 1.71%
  Population Mitochondria Different-Phenotype (%): 8.76% and 5.71%
  Population Mitotic Cells (%): 73.68% and 72.73%
  Population Normal (%): 100%
  Population Pyknosed Nuclei (%): 7.98% and 5.53%
  Population Tubulin-Different-Phenotype (%): 6.7% and 18.86%
  Total Cell Count: 238 and 199
[6]
  Population Apoptotic (%): 50% and 55.56%
  Population Fragmented Nuclei (%): 7.94% and 3.6%
  Population Healthy Nuclei (%): 88.89% and 92.34%
  Population Hoechst High Intensity Objects (%): 0%
  Population Membrane Permeable-Phenotype (%): 1.19% and 1.46%
  Population Mitotic Cells (%): 50% and 44.44%
  Population Normal (%): 100%
  Population Pyknosed Nuclei (%): 3.17% and 4.05%
  Total Cell Count: 189 and 222

## Cc1nc2ccc(Oc3ccc(F)cc3)cc2c(=O)n1C[C@H]1CCCN(C(C)C)C1.Cl
[1]
  Population Apoptotic (%): 34% and 44%
  Population Fragmented Nuclei (%): 19% and 24%
  Population Healthy Nuclei (%): 67% and 47%
  Population Hoechst High Intensity Objects (%): 5% and 9%
  Population Mitochondria Different-Phenotype (%): 4% and 8%
  Population Mitotic Cells (%): 65% and 55%
  Population Normal (%): 94% and 90%
  Population Pyknosed Nuclei (%): 13% and 29%
  Population Tubulin-Different-Phenotype (%): 31% and 70%
  Total Cell Count: 184 and 111
[2]
  Population Apoptotic (%): 53% and 61%
  Population Fragmented Nuclei (%): 19% and 36%
  Population Healthy Nuclei (%): 61% and 44%
  Population Hoechst High Intensity Objects (%): 4% and 3%
  Population Membrane Permeable-Phenotype (%): 1% and 5%
  Population Mitochondria Different-Phenotype (%): 22% and 25%
  Population Mitotic Cells (%): 46% and 38%
  Population Normal (%): 95% and 96%
  Population Pyknosed Nuclei (%): 19%
  Population Tubulin-Different-Phenotype (%): 88% and 80%
  Total Cell Count: 241 and 205
[3]
  Population Apoptotic (%): 66% and 38%
  Population Fragmented Nuclei (%): 17% and 29%
  Population Healthy Nuclei (%): 68% and 50%
  Population Hoechst High Intensity Objects (%): 3% and 7%
  Population Mitochondria Different-Phenotype (%): 6% and 17%
  Population Mitotic Cells (%): 33% and 61%
  Population Normal (%): 96% and 92%
  Population Pyknosed Nuclei (%): 13% and 20%
  Population Tubulin-Different-Phenotype (%): 30% and 73%
  Total Cell Count: 186 and 112
[4]
  Population Apoptotic (%): 67% and 54%
  Population Fragmented Nuclei (%): 27% and 30%
  Population Healthy Nuclei (%): 58% and 52%
  Population Hoechst High Intensity Objects (%): 3% and 6%
  Population Membrane Permeable-Phenotype (%): 0% and 1%
  Population Mitochondria Different-Phenotype (%): 27% and 29%
  Population Mitotic Cells (%): 32% and 45%
  Population Normal (%): 96% and 93%
  Population Pyknosed Nuclei (%): 13% and 17%
  Population Tubulin-Different-Phenotype (%): 84% and 87%
  Total Cell Count: 290 and 187
[5]
  Population Apoptotic (%): 66% and 42%
  Population Fragmented Nuclei (%): 25% and 36%
  Population Healthy Nuclei (%): 66% and 44%
  Population Hoechst High Intensity Objects (%): 3% and 5%
  Population Membrane Permeable-Phenotype (%): 0% and 6%
  Population Mitotic Cells (%): 33% and 57%
  Population Normal (%): 96% and 94%
  Population Pyknosed Nuclei (%): 8% and 19%
  Population Tubulin-Different-Phenotype (%): 33% and 68%
  Total Cell Count: 184 and 105
[6]
  Population Apoptotic (%): 66% and 68%
  Population Fragmented Nuclei (%): 23% and 33%
  Population Healthy Nuclei (%): 65% and 53%
  Population Hoechst High Intensity Objects (%): 9% and 3%
  Population Membrane Permeable-Phenotype (%): 0% and 2%
  Population Mitochondria Different-Phenotype (%): 20% and 19%
  Population Mitotic Cells (%): 33% and 32%
  Population Normal (%): 90% and 96%
  Population Pyknosed Nuclei (%): 10% and 12%
  Population Tubulin-Different-Phenotype (%): 85%
  Total Cell Count: 290 and 201
